Laboratory results published in ChEMBL document CHEMBL1142446, “Discovery of 3-acetyl-4-hydroxy-2-pyranone derivatives and their difluoridoborate complexes as a novel class of HIV-1 integrase inhibitors” (Bioorg Med Chem, 2008).
The source made the active and inactive calls. No cut-off for these calls is given here.

Assays:
[1] = molecular target: T1, Human immunodeficiency virus type 1 integrase (Human immunodeficiency virus 1, UniProt Q7ZJM1); test: Inhibition of wild-type HIV1 integrase 3'-end processing activity
T1 sequence (Q7ZJM1 whole entry): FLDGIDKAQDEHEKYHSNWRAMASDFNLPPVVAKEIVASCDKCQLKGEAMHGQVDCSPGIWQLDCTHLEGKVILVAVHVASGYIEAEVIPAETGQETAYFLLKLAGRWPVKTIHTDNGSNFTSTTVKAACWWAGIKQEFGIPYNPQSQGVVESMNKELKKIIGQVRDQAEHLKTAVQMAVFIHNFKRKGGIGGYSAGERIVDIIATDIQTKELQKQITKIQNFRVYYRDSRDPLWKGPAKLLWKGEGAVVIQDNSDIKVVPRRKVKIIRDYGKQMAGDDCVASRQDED
Summary of the method: (§1)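 Recombinant wild-type HIV-1 integrase (200 nM final) preincubated with inhibitor for 30 min at 30 °C in 25 mM MOPS pH 7.2 with 50 mM NaCl, 7.5 mM MnCl2, 10% DMSO, BSA and thiols. Then 20 nM 5′-³²P-labeled 21-mer duplex substrate (21top/21bot) was added for 1 h. Quenched in formamide dye and resolved on denaturing 20% polyacrylamide–urea gel. Selectivity index = IC50(3′-processing)/IC50(strand transfer).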

[2] = molecular target: T1, Human immunodeficiency virus type 1 integrase; test: Inhibition of wild-type HIV1 integrase strand transfer activity; summary of the method: as §1
[3] = Cytotoxicity against human HCT 116 cells after 72 hrs by MTT assay; type: cell-based; conditions: hct-116, 72 h
Summary of the method: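 HCT-116 monolayers were seeded at 8 × 10³ cells/well and attached overnight. Compounds in RPMI-1640 with 10% […] were added at a single final concentration of 10 and exposed for 72 h. MTT was then added for 4 h, crystals were dissolved in DMSO, and absorbance was read at 570 nm against blanks.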

[4] = molecular target: Human immunodeficiency virus type 1 integrase (Human immunodeficiency virus 1) (UniProt Q7ZJM1); test: Selectivity index, ratio of IC50 for wild-type HIV1 integrase 3'-end processing activity to IC50 for wild-type HIV1 integrase strand transfer activity; summary of the method: as §1
Chain of Human immunodeficiency virus type 1 integrase (Human immunodeficiency virus 1) (Q7ZJM1 as listed by the source): as the sequence (Q7ZJM1 whole entry) above

HCT-116 (Homo sapiens) = test: Cytotoxicity against human HCT 116 cells by MTT assay

Row | Structure (SMILES) | IC50 [1] | IC50 [2] | Activity [3] | Ratio IC50 [4] | Activity (HCT-116 (Homo sapiens))
1 | CN(C)c1ccc(/C=C/C(=O)c2c(O)cc(/C=C/c3ccc(N(C)C)cc3)oc2=O)cc1 | > 100 µM | > 100 µM | > 10 µM |  | 
2 | Cc1cc(O)c(C(=O)/C=C/C=C/c2ccc(N(C)C)cc2)c(=O)o1 | > 100 µM | > 100 µM | > 10 µM |  | 
3 | Cc1cc2c(c(=O)o1)C(/C=C/C=C/c1ccc(N(C)C)cc1)=[O+][B-](F)(F)O2 | > 100 µM | 100 µM | > 10 µM |  | 
4 | Cc1cc(O)c(C(=O)/C=C/c2ccc(Br)cc2)c(=O)o1 | > 100 µM | > 100 µM | > 10 µM |  | 
5 | CC[NH+](CC)CC.Cc1cc2c(c(=O)o1)C(/C=C/C=C1\O[B-](F)(F)Oc3cc(C)oc(=O)c31)=[O+][B-](F)(F)O2 | 13 µM | 7 µM | > 10 µM | 1.9 | inactive
6 | Cc1cc2c(c(=O)o1)C(/C=C/c1ccc(Br)cc1)=[O+][B-](F)(F)O2 | 12 µM | 4 µM | > 10 µM | 3.3 | inactive
7 | Cc1cc2c(c(=O)o1)C(/C=C/C=C1/N(C)c3ccccc3C1(C)C)=[O+][B-](F)(F)O2 | > 100 µM | > 100 µM | > 10 µM |  | 
8 | CN(C)c1ccc(/C=C/C2=[O+][B-](F)(F)Oc3cc(/C=C/c4ccc(N(C)C)cc4)oc(=O)c32)cc1 | > 100 µM | > 100 µM | > 10 µM |  | 
9 | COc1ccc(Br)cc1/C=C/C(=O)c1c(O)cc(/C=C/c2ccc(N(C)C)cc2)oc1=O | > 100 µM | 100 µM | > 10 µM |  | 
10 | COc1ccc(/C=C/C2=[O+][B-](F)(F)Oc3cc(/C=C/c4ccc(N(C)C)cc4)oc(=O)c32)cc1 | > 100 µM | > 100 µM | > 10 µM |  | 
11 | Cc1cc2c(c(=O)o1)C(/C=C/c1ccc(N(C)C)cc1)=[O+][B-](F)(F)O2 | > 100 µM | 56 µM | > 10 µM | > 1.8 | 
12 | COc1ccc(/C=C/C=C/C2=[O+][B-](F)(F)Oc3cc(C)oc(=O)c32)cc1 | 11 µM | 4 µM | > 10 µM | 2.5 | inactive
13 | Cc1cc2c(c(=O)o1)C(/C=C/c1ccc(F)cc1)=[O+][B-](F)(F)O2 | 9 µM | 16 µM | > 10 µM | 0.6 | 
14 | Cc1cc(O)c(C(=O)/C=C/c2ccc(F)cc2)c(=O)o1 | 64 µM | > 100 µM | > 10 µM | < 0.7 | 
15 | COc1ccc(/C=C/C(=O)c2c(O)cc(/C=C/c3ccc(N(C)C)cc3)oc2=O)cc1 | > 100 µM | > 100 µM | > 10 µM |  | 
16 | COc1ccc(Br)cc1/C=C/C1=[O+][B-](F)(F)Oc2cc(/C=C/c3ccc(N(C)C)cc3)oc(=O)c21 | > 100 µM | > 100 µM | > 10 µM |  | 
17 | Cc1cc2c(c(=O)o1)C(/C=C/c1ccc(Br)s1)=[O+][B-](F)(F)O2 | 9 µM | 3 µM | > 10 µM | 3.2 | inactive
18 | Cc1cc(O)c(C(=O)/C=C/c2ccc(Br)s2)c(=O)o1 | 65 µM | 23 µM | > 10 µM | 2.8 | 
19 | Cc1cc(O)c(C(=O)/C=C/C=C2/N(C)c3ccccc3C2(C)C)c(=O)o1 | > 100 µM | > 100 µM | > 10 µM |  | 
20 | Cc1cc2c(c(=O)o1)C(/C=C/c1ccc(N(C)C)s1)=[O+][B-](F)(F)O2 | > 100 µM | > 100 µM | > 10 µM |  | 
21 | Cc1cc(O)c(C(=O)/C=C/c2ccc(N(C)C)s2)c(=O)o1 | 19 µM | 11 µM | > 10 µM | 1.8 | 
22 | COc1ccc(/C=C/C=C/C(=O)c2c(O)cc(C)oc2=O)cc1 | > 100 µM | 39 µM | > 10 µM | > 2.6 | 
